Key:
[1] = tested on: chicken chorioallantoic membranes; test: Hen's egg test in chorioallantoic membrane
Method in brief: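 Fertilized hen eggs incubated 10 days at 37 ± 1°C and 60 ± 1% relative humidity. Shell opened and inner membranes removed. Test compound (40, 80, 160, 320 µg) applied to the CAM and watched for 300 s. Controls: 0.9% NaCl (negative) and 0.1 M NaOH (positive); N = 10. Onset times of hemorrhage, lysis and coagulation were weighted 5, 7 and 9 in the OII equation.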

[2] = tested on: ocular hypertensive rat eyes; assay type: in vivo, Wistar rats; details: ocular hypertensive rats, single drop, Bimatoprost 8.8 µg/eye, N = 6
Method in brief: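 Male Wistar rats (7–10 weeks) under i.p. ketamine/xylazine (90:10 mg/kg) plus topical 0.5% proxymetacaine. Right eye received 30 µL HA (10 mg/mL) intracamerally near the limbus, weekly for 3 weeks. Dosing (one 20 µL drop) began once IOP was raised. Groups: saline, test compound, bimatoprost, combination, normotensive saline; N = 6. IOP: TonoPen Vet on unsedated rats, mean of four readings.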

Structure (SMILES) | irritancy classification in words (HET-CAM) ([1]; PnPP-19 at all concentrations tested, NaOH at 0.1 M, 300 seconds) | OII ± SEM (ocular irritation index) ([1]; positive control 0.1 M, observed 300 seconds, N = 10) | ability to reduce IOP (in words) [2]
[Na+].[OH-] [0.1 M NaOH, sodium hydroxide] | severely irritating | 20.11± 0.32 | 
CCNC(=O)CCC/C=C\C[C@@H]1[C@@H](/C=C/[C@@H](O)CCc2ccccc2)[C@H](O)C[C@@H]1O [Bimatoprost] |  |  | not able to reduce IOP

From PMC7422904 (Translational Vision Science & Technology, 2020)
